# KCNQ1 inh: inhibitors of human KCNQ1 potassium channel. P51787. CHO-K1 KCNQ1, FluxOR thallium flux fluorescence; hits give high values. B-score at 10 µM. actives 1.3% (n = 310,000). AID 2642;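 active = compounds whose thallium flux B-score, printed positive for inhibition, exceeds three library SD while starting fluorescence stays within three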;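 note: channel opened by potassium depolarization with thallium stimulus after 20 min compound exposure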
# KCNQ1 act: potentiates or activates the human KCNQ1 potassium channel. actives 0.35% (n = 310,000). CHO-K1 KCNQ1, thallium flux FluxOR fluorescence; hits give high values. B-score at 10 µM;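 active = fluorescence ratio B-score, a plate-corrected score, at least three library SD, with initial intensity B-score within 5 SD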
#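 assay system = CHO-K1 cells stably expressing KCNQ1 | medium = assay buffer, equal DMSO in all wells | timing = 37 °C overnight plating, 90-min dark dye load, 20-min compound pretreatment | measured by = kinetic FluxOR thallium fluorescence, 10-s 1-Hz baseline, 110-s post-stimulus read | measure = fluorescence change relative to baseline, converted to B score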
# Kir21 inh: inhibitors of mouse Kir2.1 inward-rectifier potassium channel. actives 0.85% (n = 310,000). AID 1672. HEK293-Kir2.1, FluxOR thallium flux fluorescence; hits give low values. B-score at 10 µM;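 active = fluorescence ratio B-score at or below minus 3 SD of library scores, with starting-brightness B-score within 2 SD, cut at about -4.2 in these data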;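 note: channel flux triggered by added potassium and thallium sulfate stimulus; B-score of peak minus minimum fluorescence over baseline after thallium stimulus; more negative B-score means stronger Kir2.1 block with less thallium influx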
# KCNK9 inh: human KCNK9 channel inhibition. HEK293 KCNK9, FluxOR thallium flux fluorescence; hits give low values. B-score at 10 µM. actives 1.2% (n = 310,000);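 active = ratio B-score over 3 SD below the library mean, with starting fluorescence within 5 SD of its mean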;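 note: negative B-score means less thallium flux so channel inhibition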
# hERG rescue: shields human hERG channel from block by proarrhythmic agents; CHO-hERG, FluxOR thallium flux, dofetilide IC70 present; Q12809; AID 1511; actives 0.51% (n = 310,000); activation (rescue from dofetilide block), less the hit threshold, % at 10 µM;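 active = activation above the mean of controls blocked by dofetilide plus 5 SD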;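 note: thallium influx through hERG after potassium depolarization seen as dye fluorescence rise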
# KCNK3 inh: human KCNK3 channel inhibition, primary screen. B-score at 10 µM. O14649. CHO-KCNK3 thallium flux, FluxOR fluorescence; hits give low values. actives 0.84% (n = 340,000). AID 602410;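 active = B-score under library mean minus 4 SD, starting fluorescence ratio at most library mean plus 5 SD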;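 note: more negative B-score means stronger inhibition of thallium flux through KCNK3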
# Target sequence (O14649 whole entry, looked up): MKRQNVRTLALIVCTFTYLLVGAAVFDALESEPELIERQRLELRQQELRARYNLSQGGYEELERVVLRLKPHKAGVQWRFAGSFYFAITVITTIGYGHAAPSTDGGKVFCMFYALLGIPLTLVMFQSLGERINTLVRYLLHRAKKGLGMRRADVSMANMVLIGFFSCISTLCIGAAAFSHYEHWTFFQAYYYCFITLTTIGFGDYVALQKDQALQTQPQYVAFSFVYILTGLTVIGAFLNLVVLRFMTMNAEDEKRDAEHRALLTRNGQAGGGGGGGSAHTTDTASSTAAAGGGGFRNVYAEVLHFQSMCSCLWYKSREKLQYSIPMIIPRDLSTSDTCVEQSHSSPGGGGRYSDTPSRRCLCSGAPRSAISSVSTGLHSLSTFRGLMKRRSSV
# An asterisk follows results filed as active; i = inactive; nt = no result shown. Only some compounds are listed: those with a hit (about 3.8% of all), similar ones and a draw of the others.
SMILES,KCNQ1 inh,KCNQ1 act,Kir21 inh,KCNK9 inh,hERG rescue,KCNK3 inh
COCCN1C(=O)NC(=O)/C(=C\c2ccc(Br)cc2)C1=O,i,i,-1,i,-5,i
CSc1ccc(CNC(C)C(O)c2ccccc2)cc1 (configuration not stated),i,i,-5.5*,i,-16,i
Fc1ccc(C(OCCN2CCCC2)c2ccc(F)cc2)cc1,i,i,-2.9,i,-1,i
COc1ccc(CCNC2CCCCCC2)cc1,i,i,-0.58,i,-9,i
Oc1cccc2cccnc12,i,i,-0.48,-11*,-2,nt
Cn1c(O)c(N=Nc2cccc(S(=O)(=O)N3CCOCC3)c2)c(=O)n(C)c1=O,i,i,-0.03,i,-1,i
O=S(=O)(c1ccc(Cl)cc1)N1CCCC1c1cccnc1 (configuration not stated),i,i,-5.2*,i,-3,i
Cn1cc(/C=C2\C(=O)NC(=O)N(c3ccccc3)C2=O)c2ccccc21,i,i,0.01,-8*,-8,i
N#CCCn1cc(C(=O)Nc2ccccc2Cl)c(-c2ccc(F)cc2)n1,i,i,-0.26,i,8.2*,i
O=C(c1cccc(Cl)c1)C1CCCN(Cc2ccon2)C1 (configuration not stated),i,i,2.3,i,-6,i
COc1ccccc1N1CCN(Cc2cc(C)c(C)cc2O)CC1,i,i,0.25,i,-3,i
CC1(C)C(C(=O)N2CCN(c3ccc(Cl)cc3)CC2)C1(C)C,i,i,1.3,i,-7,i
CCN(CC)C(=O)c1ccc(NC(=O)CCCSc2ccccc2)cc1,i,i,-0.27,i,-15,i
COC(=O)C1CN(C#N)N(c2ccc(Cl)cc2)C12c1ccccc1-c1ccccc12 (configuration not stated),i,i,1.5,-8.9*,-5,i
COC(=O)CC1=C(C(=O)OC)C2(C(=O)Nc3c(C)cccc32)C(C#N)=C(N)O1 (configuration not stated),i,i,1.1,i,-10,i
C=C1C[C@]2(O)[C@@]3(C)CCC(=O)C(C)(C)C3=C(O)C(=O)[C@@]2(C)[C@@H]2C(=O)O[C@@](C)(C(=O)OC)C(=O)[C@@]12C,i,i,1.6,i,-7,i
COC1CCCCC1NCCc1ccccc1 (configuration not stated),i,i,-2.3,i,5.0*,i
COC(=O)C1=C(c2cccc(OCc3ccccc3)c2)C[C@@H]2CC[C@H]1N2C(=O)NCc1ccc2[nH]ccc2c1,nt,nt,nt,nt,nt,i
O=c1[nH]c(O)c(/C=C2/C=CC(c3cc(Cl)ccc3Cl)=N2)c(=O)[nH]1,i,i,0.34,i,7.2*,i
CCOC(=O)C1CCN(Cc2ccc(Cl)nc2)CC1,i,i,0.81,i,-5,i
CC1(C)C[C@H]2C=C(C=O)[C@]3(C=O)C[C@]3(C)[C@H]2C1,i,21*,-8.2*,i,-21,i
CC/C(=N\Nc1ccccc1)c1c(O)n(-c2ccc(OC)cc2)c(=O)[nH]c1=O,i,i,-0.2,i,-12,i
COc1ccc(C(=O)O/N=C(/C(N)=O)P(=O)(OC(C)C)OC(C)C)cc1,i,i,-4.6*,i,3,i
COc1ccc(C(=O)C2CCCN(C3CSCCSC3)C2)c(OC)c1 (configuration not stated),i,i,-2.1,i,-8,i
CC(C)CCNC(=O)c1cc(C(=O)c2cc(F)ccc2O)cn(CCC(C)C)c1=O,i,i,-1.2,i,-6,i
SMILES,KCNQ1 inh,KCNQ1 act,Kir21 inh,KCNK9 inh,hERG rescue,KCNK3 inh
CNCC(O)c1cc(OCc2ccccc2)c(OCc2ccccc2)cc1F (configuration not stated),i,i,-6*,i,-16,i
Fc1ccccc1CCNCc1cccc2ccccc12,i,i,-12*,i,-9,i
Clc1ccc2c(c1)C(OC1CN3CCC1CC3)c1ccccc1CS2 (configuration not stated),i,i,-5.9*,i,-15,i
CN1CCN(CCOC2c3ccccc3CSc3ccc(Cl)cc32)CC1 (configuration not stated),i,i,-4.8*,i,-6,i
CCOP(=O)(OCC)C(C)(C)NC(=O)C(Cl)(Cl)Cl,i,i,-0.33,i,-8,i
COc1ccc(OC)c(N2C(=O)/C(=C/c3ccco3)C(=O)NC2=S)c1,i,i,1.9,i,8.4*,nt
Cc1ccc(C(=O)N[C@@H](C)CN2C3=NC[C@H](Cc4ccccc4)N3C[C@H]2Cc2ccc(O)cc2)cc1Br,i,i,-5.4*,i,-19,nt
Nc1ccc(CCN2CCCC2)cc1,i,i,0.76,i,-2,i
C/C(=N\N1CCCCCC1)c1c(O)n(-c2ccc(C)cc2)c(=O)[nH]c1=O,i,i,-0.53,i,-3,i
O=C(O)Cn1cc(/C=C2\C(=O)NC(=O)N(c3ccc(Cl)cc3)C2=O)c2ccccc21,i,i,-0.83,i,-5,i
CCC(C)n1c(O)c(C=Nc2cccc(C(F)(F)F)c2)c(=O)[nH]c1=S (configuration not stated),i,i,-0.2,i,-4,i
Cc1cc(N2CCCC2)ccc1C=C(C#N)C#N,12*,i,0.38,-6.7*,-27,i
CSc1ccc(C(=O)C2CCCN(Cc3cccnc3)C2)cc1 (configuration not stated),i,i,-2,i,-8,i
O=C(Cc1ccccc1)Oc1cccc(N2C(=O)CCC2=O)c1,i,i,2.9,i,-5,i
C[C@H](N)CN1CCc2ccc(Br)cc21,i,i,0.05,i,-6,i
COC(=O)C1=C(c2ccccc2OCc2ccccc2)C[C@@H]2CC[C@H]1N2C(=O)NCc1ccc(F)cc1,nt,nt,nt,nt,nt,i
CC(Cc1ccccc1)NCc1ccccc1O (configuration not stated),i,i,-5.5*,i,-10,i
Cc1ccc(N2C(=O)NC(=O)C(CCc3ccccn3)(Cc3ccc(F)cc3)C2=O)cc1 (configuration not stated),i,i,0.23,i,-8,i
Cn1c(O)c(/C=C/C=Nc2ccccc2)c(=O)n(C)c1=O,i,i,-2.4,i,-11,i

# High-throughput results as filed in PubChem BioAssay.
